Experimental data taken from ChEMBL document CHEMBL3596093, “Synthesis and antimicrobial evaluation of 5-aryl-1,2,4-triazole-3-thione derivatives containing a rhodanine moiety” (2015).
In brackets after ≈: the same amount, converted by molar mass.

Assays:
Staphylococcus aureus [1] = test: Antibacterial activity against Staphylococcus aureus RN4220 after 24 hrs by two-fold serial dilution method; format: functional; conditions: RN4220, 24 h
Summary of the method: (§1)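 Broth microdilution MIC. Bacteria grown to mid-log phase in Mueller-Hinton broth, diluted 1000-fold, about 10^5 CFU/mL. Compounds from DMSO stocks, two-fold serial dilution from a final 64 µg/mL. Incubation at 37 °C for 24 h. Growth read as absorbance at 630 nm on a microplate reader. Run in triplicate.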

Staphylococcus aureus [2] = test: Bactericidal activity against Staphylococcus aureus RN4220 after 24 hrs by agar plate method; format: functional; conditions: RN4220, 24 h
Summary of the method: (§2)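 Samples of 5 µL from MIC wells with no visible growth were plated onto fresh Mueller-Hinton agar and incubated a further 24 h at 37 °C. MBC is the lowest concentration giving no visible colony growth on the agar. Assays were run in triplicate.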

Staphylococcus aureus [3] = test: Antibacterial activity against methicillin-resistant Staphylococcus aureus CCARM 3506 after 24 hrs by two-fold serial dilution method; format: functional; conditions: CCARM 3506, 24 h; summary of the method: as §1
Staphylococcus aureus [4] = test: Bactericidal activity against Staphylococcus aureus KCTC 503 after 24 hrs by agar plate method; format: functional; conditions: KCTC 503, 24 h
Summary of the method: (§3)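 5 µL from each well without visible growth plated on fresh Mueller-Hinton agar, then 37 °C for a further 24 h. MBC is the lowest concentration giving no visible colonies. Run in triplicate.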

Escherichia coli [5] = test: Bactericidal activity against Escherichia coli KCTC 1924 after 24 hrs by agar plate method; format: functional; conditions: KCTC 1924, 24 h; summary of the method: as §2
Candida albicans [6] = test: Antifungal activity against Candida albicans 7535 after 24 hrs by two-fold serial dilution method; format: functional; conditions: Candida albicans, 7535, 24 h
Staphylococcus aureus [7] = test: Bactericidal activity against Staphylococcus aureus KCTC 209 after 24 hrs by agar plate method; format: functional; conditions: KCTC 209, 24 h; summary of the method: as §2
Staphylococcus aureus [8] = test: Bactericidal activity against methicillin-resistant Staphylococcus aureus CCARM 3167 after 24 hrs by agar plate method; format: functional; conditions: CCARM 3167, 24 h; summary of the method: as §3
Staphylococcus aureus [9] = test: Ratio of MBC to MIC for Staphylococcus aureus KCTC 503; format: functional
Summary of the method: (§4)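 The ratio divides MBC by MIC for the same strain. MIC comes from two-fold broth microdilution in Mueller-Hinton broth (about 10^5 CFU/mL, 37 °C, 24 h, absorbance at 630 nm). MBC comes from subculturing 5 µL from clear wells onto Mueller-Hinton agar for another 24 h at 37 °C, taken as the lowest concentration with no colonies.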

Staphylococcus aureus [10] = test: Ratio of MBC to MIC for Staphylococcus aureus KCTC 209; format: functional; summary of the method: as §4
Pseudomonas aeruginosa [11] = test: Antibacterial activity against Pseudomonas aeruginosa 2004 after 24 hrs by two-fold serial dilution method; format: functional; conditions: Pseudomonas aeruginosa, 2004, 24 h
Summary of the method: (§5)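 Strains grown to mid-log phase in Mueller-Hinton broth, then diluted 1000-fold in the same broth to about 10^5 CFU/mL. Compounds were made up as DMSO stocks and two-fold serially diluted from a final top concentration of 64 µg/mL. Incubation was 37 °C for 24 h. Growth was read as absorbance at 630 nm on a microplate reader. MIC assays were run in triplicate.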

Staphylococcus aureus [12] = test: Antibacterial activity against methicillin-resistant Staphylococcus aureus CCARM 3167 after 24 hrs by two-fold serial dilution method; format: functional; conditions: CCARM 3167, 24 h; summary of the method: as §1
Staphylococcus aureus [13] = test: Antibacterial activity against quinolone-resistant Staphylococcus aureus CCARM 3519 after 24 hrs by two-fold serial dilution method; format: functional; conditions: CCARM 3519, 24 h; summary of the method: as §1
Staphylococcus aureus [14] = test: Antibacterial activity against Staphylococcus aureus KCTC 503 after 24 hrs by two-fold serial dilution method; format: functional; conditions: KCTC 503, 24 h; summary of the method: as §5
Staphylococcus aureus [15] = test: Bactericidal activity against quinolone-resistant Staphylococcus aureus CCARM 3519 after 24 hrs by agar plate method; format: functional; conditions: CCARM 3519, 24 h; summary of the method: as §3
Staphylococcus aureus [16] = test: Antibacterial activity against quinolone-resistant Staphylococcus aureus CCARM 3505 after 24 hrs by two-fold serial dilution method; format: functional; conditions: CCARM 3505, 24 h; summary of the method: as §1
Streptococcus mutans [17] = test: Antibacterial activity against Streptococcus mutans 3065 after 24 hrs by two-fold serial dilution method; format: functional; conditions: Streptococcus mutans, 3065, 24 h; summary of the method: as §5
Staphylococcus aureus [18] = test: Bactericidal activity against methicillin-resistant Staphylococcus aureus CCARM 3506 after 24 hrs by agar plate method; format: functional; conditions: CCARM 3506, 24 h; summary of the method: as §3
Streptococcus mutans [19] = test: Bactericidal activity against Streptococcus mutans 3065 after 24 hrs by agar plate method; format: functional; conditions: Streptococcus mutans, 3065, 24 h; summary of the method: as §2
Salmonella typhimurium = test: Antibacterial activity against Salmonella typhimurium 2421 after 24 hrs by two-fold serial dilution method; format: functional, Salmonella enterica subsp. enterica serovar Typhimurium; conditions: Salmonella enterica, 2421, 24 h; summary of the method: as §5
Escherichia coli [20] = test: Antibacterial activity against Escherichia coli CCARM 1356 after 24 hrs by two-fold serial dilution method; format: functional; conditions: CCARM 1356, 24 h; summary of the method: as §5
Staphylococcus aureus [21] = test: Antibacterial activity against Staphylococcus aureus KCTC 209 after 24 hrs by two-fold serial dilution method; format: functional; conditions: KCTC 209, 24 h; summary of the method: as §5
Escherichia coli [22] = test: Ratio of MBC to MIC for Escherichia coli KCTC 1924; format: functional; summary of the method: as §4
Staphylococcus aureus [23] = test: Bactericidal activity against quinolone-resistant Staphylococcus aureus CCARM 3505 after 24 hrs by agar plate method; format: functional; conditions: CCARM 3505, 24 h; summary of the method: as §3
Escherichia coli [24] = test: Antibacterial activity against Escherichia coli KCTC 1924 after 24 hrs by two-fold serial dilution method; format: functional; conditions: KCTC 1924, 24 h; summary of the method: as §5
Candida albicans [25] = test: Fungicidal activity against Candida albicans 7535 after 24 hrs by agar plate method; format: functional; conditions: Candida albicans, 7535, 24 h
Pseudomonas aeruginosa [26] = test: Antibacterial activity against Pseudomonas aeruginosa 2742 after 24 hrs by two-fold serial dilution method; format: functional; conditions: Pseudomonas aeruginosa, 2742, 24 h; summary of the method: as §5

With `O=C(O)[C@H](Cc1ccccc1)N1C(=O)/C(=C/c2ccc(/C=N/n3c(-c4cccc(Cl)c4)n[nH]c3=S)cc2)SC1=S` the MIC (Staphylococcus aureus [1]) was 8 µg/mL (≈ 13.2 µM), the MBC (Staphylococcus aureus [2]) was 8 µg/mL (≈ 13.2 µM) and the MIC (Staphylococcus aureus [3]) was 16 µg/mL (≈ 26.4 µM). It also gave an MBC (Staphylococcus aureus [4]) of 16 µg/mL (≈ 26.4 µM), an MBC (Escherichia coli [5]) of 8 µg/mL (≈ 13.2 µM) and an MIC (Candida albicans [6]) of 8 µg/mL (≈ 13.2 µM). For the same compound, the MBC (Staphylococcus aureus [7]) was 16 µg/mL (≈ 26.4 µM), the MBC (Staphylococcus aureus [8]) was 8 µg/mL (≈ 13.2 µM) and the Ratio (Staphylococcus aureus [9]) was “<=4”. For the same compound, the Ratio (Staphylococcus aureus [10]) was 2, the MIC (Pseudomonas aeruginosa [11]) was greater than 128 µg/mL and the MIC (Staphylococcus aureus [12]) was 8 µg/mL (≈ 13.2 µM). For the same compound, the MIC (Staphylococcus aureus [13]) was 8 µg/mL (≈ 13.2 µM), the MIC (Staphylococcus aureus [14]) was 8 µg/mL (≈ 13.2 µM) and the MBC (Staphylococcus aureus [15]) was 32 µg/mL (≈ 52.8 µM). The MIC (Staphylococcus aureus [16]) was 8 µg/mL (≈ 13.2 µM), the MIC (Streptococcus mutans [17]) was 4 µg/mL (≈ 6.6 µM) and the MBC (Staphylococcus aureus [18]) was 16 µg/mL (≈ 26.4 µM). For the same compound, the MBC (Streptococcus mutans [19]) was greater than 32 µg/mL, the MIC (Salmonella typhimurium) was greater than 128 µg/mL and the MIC (Escherichia coli [20]) was greater than 128 µg/mL. For the same compound, the MIC (Staphylococcus aureus [21]) was 8 µg/mL (≈ 13.2 µM), the Ratio (Escherichia coli [22]) was “<=4” and the MBC (Staphylococcus aureus [23]) was 32 µg/mL (≈ 52.8 µM). It also gave an MIC (Escherichia coli [24]) of 8 µg/mL (≈ 13.2 µM), an MFC (Candida albicans [25]) of 8 µg/mL (≈ 13.2 µM) and an MIC (Pseudomonas aeruginosa [26]) greater than 128 µg/mL.
